ChEMBL document CHEMBL3621200, “Toward the discovery of dual HCMV-VZV inhibitors: Synthesis, structure activity relationship analysis, and cytotoxicity studies of long chained 2-uracil-3-yl-N-(4-phenoxyphenyl)acetamides” (Bioorg Med Chem, 2015)
Calls of active or inactive are those of the source. The rule behind the calls is not given here.

Columns and labels:
Feline coronavirus = assay: Antiviral activity against Feline coronavirus; assay type: functional, organism-based
[1] = test system: Human immunodeficiency virus 2; assay: Antiviral activity against HIV2 ROD infected in human CEM cells assessed as reduction in virus- induced cytopathicity incubated for 4 to 5 days by microscopy based virus syncytium formation assay; assay type: functional, organism-based; conditions: ISOLATE ROD, CCRF-CEM
In short: (§1)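 CEM cells at ~3 × 10^5 cells/mL, infected with 100 CCID50 of HIV per mL in the presence of compound dilutions. Incubated 4–5 days at 37 °C in humidified CO2. Syncytium (giant cell) formation scored by microscopy.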

Human alphaherpesvirus 2 = assay: Antiviral activity against HSV2 Lyons; assay type: functional, organism-based
In short: (§2)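 Confluent cell monolayers in 96-well plates were inoculated with 100 CCID50 of virus together with varying compound concentrations. Cytopathicity was scored once it reached completion in untreated infected controls.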

[2] = test system: Vesicular stomatitis virus; assay: Antiviral activity against Vesicular stomatitis virus; assay type: functional, organism-based
In short: (§3)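 Confluent cell monolayers (HEL, Vero, HeLa or MDCK) in 96-well plates were infected with 100 CCID50 of virus in the presence of varying compound concentrations. Cytopathicity was scored once it reached completion in untreated infected controls.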

[3] = Cytotoxicity against Varicella zoster virus infected HEL cells assessed as alteration of cell morphology incubated for 3 days by microscopy; assay type: cell-based; conditions: human, HEL cells infected with Varicella zoster virus
In short: (§4)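 Cytotoxicity was given as the minimum cytotoxic concentration (MCC): the compound concentration causing a microscopically detectable change in HEL cell morphology.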

Influenza A virus H3N2 = assay: Antiviral activity against Influenza A virus H3N2; assay type: functional, organism-based; in short: as §3
[4] = Cytotoxicity against human cytomegalovirus infected HEL cells assessed as alteration of cell morphology incubated for 3 days by microscopy; assay type: cell-based; conditions: HEL cells infected with human cytomegalovirus; in short: as §4
Influenza A virus = assay: Antiviral activity against Influenza A virus H1N1; assay type: functional, organism-based; in short: as §3
Human betaherpesvirus 5 [5] = assay: Antiviral activity against human cytomegalovirus AD169 infected in HEL cells assessed as reduction in viral plaque formation; assay type: functional, organism-based; conditions: Human betaherpesvirus 5, AD169, HEL
In short: (§5)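 Confluent HEL fibroblasts were infected with 100 PFU of HCMV in the presence of varying compound concentrations. Plaques were counted once plaque formation was complete in untreated infected controls.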

Vaccinia virus = assay: Antiviral activity against Vaccinia virus Lederle; assay type: functional, organism-based; conditions: Orthopoxvirus vaccinia; in short: as §3
Punta Toro virus = assay: Antiviral activity against Punta Toro virus; assay type: functional, organism-based
[6] = test system: Human herpesvirus 2 strain G; assay: Antiviral activity against HSV2 G Lyons; assay type: functional, organism-based
Sindbis virus = assay: Antiviral activity against Sindbis virus; assay type: functional, organism-based
[7] = test system: Mammalian orthoreovirus 1; assay: Antiviral activity against Reovirus 1; assay type: functional
Human respirovirus 3 = assay: Antiviral activity against Parainfluenza 3 virus; assay type: functional, organism-based
Influenza B virus = assay: Antiviral activity against Influenza B virus; assay type: functional, organism-based; in short: as §3
Coxsackievirus B4 = assay: Antiviral activity against Human coxsackievirus B4; assay type: functional, organism-based
Human alphaherpesvirus 1 = assay: Antiviral activity against HSV1 KOS; assay type: functional, organism-based; in short: as §2
[8] = test system: Human immunodeficiency virus 1; assay: Antiviral activity against HIV1 3B infected in human CEM cells assessed as reduction in virus- induced cytopathicity incubated for 4 to 5 days by microscopy based virus syncytium formation assay; assay type: functional, organism-based; conditions: CCRF-CEM; in short: as §1
Human betaherpesvirus 5 [9] = assay: Antiviral activity against human cytomegalovirus Davis infected in HEL cells assessed as reduction in viral plaque formation; assay type: functional, organism-based; conditions: Human betaherpesvirus 5, Davis; in short: as §5
HEL = assay: Cytotoxicity against human cytomegalovirus infected HEL cells assessed as cell growth inhibition incubated for 3 days by coulter counter method; assay type: cell-based; conditions: 72 h
In short: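 HEL cells were seeded at 5 × 10^3 cells/well and left to adhere and proliferate for 24 h, then compound-containing medium was added. After 3 days at 37 °C, cells were counted with a Coulter counter.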

## O=C(Cn1c(=O)ccn(COCCOCc2ccc(Br)cc2)c1=O)Nc1ccc(Oc2ccccc2)cc1
Feline coronavirus
  inhibition: inactive
[1]
  inhibition: inactive
Human alphaherpesvirus 2
  inhibition: inactive
[2]
  inhibition: inactive
[3]
  MCC at 72 h: > 100 µM
Influenza A virus H3N2
  inhibition: inactive
[4]
  MCC at 72 h: 100 µM
Influenza A virus
  inhibition: inactive
Human betaherpesvirus 5 [5]
  EC50: > 20000 nM
Vaccinia virus
  inhibition: inactive
Punta Toro virus
  inhibition: inactive
[6]
  inhibition: inactive
Sindbis virus
  inhibition: inactive
[7]
  inhibition: inactive
Human respirovirus 3
  inhibition: inactive
Influenza B virus
  inhibition: inactive
Coxsackievirus B4
  inhibition: inactive
Human alphaherpesvirus 1
  inhibition: inactive
[8]
  inhibition: inactive
Human betaherpesvirus 5 [9]
  EC50: > 20 µM

## O=C(Cn1c(=O)ccn(CCCCCOc2cccc(Br)c2)c1=O)Nc1ccc(Oc2ccccc2)cc1
Feline coronavirus
  inhibition: inactive
[1]
  inhibition: inactive
Human alphaherpesvirus 2
  inhibition: inactive
[2]
  inhibition: inactive
[3]
  MCC at 72 h: > 100 µM
Influenza A virus H3N2
  inhibition: inactive
[4]
  MCC at 72 h: ≥ 100 µM
Influenza A virus
  inhibition: inactive
Human betaherpesvirus 5 [5]
  EC50: 2000 nM
Vaccinia virus
  inhibition: inactive
Punta Toro virus
  inhibition: inactive
[6]
  inhibition: inactive
Sindbis virus
  inhibition: inactive
[7]
  inhibition: inactive
Human respirovirus 3
  inhibition: inactive
Influenza B virus
  inhibition: inactive
Coxsackievirus B4
  inhibition: inactive
Human alphaherpesvirus 1
  inhibition: inactive
[8]
  inhibition: inactive
HEL
  CC50: 6.3 µM
Human betaherpesvirus 5 [9]
  EC50: 3.1 µM

## O=C(Cn1c(=O)ccn(Cc2ccc(Oc3ccc(Br)cc3)cc2)c1=O)Nc1ccc(Oc2ccccc2)cc1
Feline coronavirus
  inhibition: inactive
[1]
  inhibition: inactive
Human alphaherpesvirus 2
  inhibition: inactive
[2]
  inhibition: inactive
[3]
  MCC at 72 h: 20 µM
Influenza A virus H3N2
  inhibition: inactive
[4]
  MCC at 72 h: 4 µM
Influenza A virus
  inhibition: inactive
Human betaherpesvirus 5 [5]
  EC50: > 800 nM
Vaccinia virus
  inhibition: inactive
Punta Toro virus
  inhibition: inactive
[6]
  inhibition: inactive
Sindbis virus
  inhibition: inactive
[7]
  inhibition: inactive
Human respirovirus 3
  inhibition: inactive
Influenza B virus
  inhibition: inactive
Coxsackievirus B4
  inhibition: inactive
Human alphaherpesvirus 1
  inhibition: inactive
[8]
  inhibition: inactive
Human betaherpesvirus 5 [9]
  EC50: > 0.8 µM

## Nc1nc(O)c2ncn(COC(CO)CO)c2n1 [GANCICLOVIR]
[4]
  MCC at 72 h: > 350 µM
HEL
  CC50: ≥ 319 µM

## O=C(Cn1c(=O)ccn(CCCCCOc2ccccc2)c1=O)Nc1ccc(Oc2ccccc2)cc1
Feline coronavirus
  inhibition: inactive
[1]
  inhibition: inactive
Human alphaherpesvirus 2
  inhibition: inactive
[2]
  inhibition: inactive
[3]
  MCC at 72 h: > 100 µM
Influenza A virus H3N2
  inhibition: inactive
[4]
  MCC at 72 h: ≥ 20 µM
Influenza A virus
  inhibition: inactive
Human betaherpesvirus 5 [5]
  EC50: 3600 nM
Vaccinia virus
  inhibition: inactive
Punta Toro virus
  inhibition: inactive
[6]
  inhibition: inactive
Sindbis virus
  inhibition: inactive
[7]
  inhibition: inactive
Human respirovirus 3
  inhibition: inactive
Influenza B virus
  inhibition: inactive
Coxsackievirus B4
  inhibition: inactive
Human alphaherpesvirus 1
  inhibition: inactive
[8]
  inhibition: inactive
HEL
  CC50: 5.4 µM
Human betaherpesvirus 5 [9]
  EC50: 4 µM

## O=C(Cn1c(=O)ccn(CCCCCOc2ccc(Br)cc2)c1=O)Nc1ccccc1
Feline coronavirus
  inhibition: inactive
[1]
  inhibition: inactive
Human alphaherpesvirus 2
  inhibition: inactive
[2]
  inhibition: inactive
[3]
  MCC at 72 h: ≥ 20 µM
Influenza A virus H3N2
  inhibition: inactive
[4]
  MCC at 72 h: 20 µM
Influenza A virus
  inhibition: inactive
Human betaherpesvirus 5 [5]
  EC50: > 4000 nM
Vaccinia virus
  inhibition: inactive
Punta Toro virus
  inhibition: inactive
[6]
  inhibition: inactive
Sindbis virus
  inhibition: inactive
[7]
  inhibition: inactive
Human respirovirus 3
  inhibition: inactive
Influenza B virus
  inhibition: inactive
Coxsackievirus B4
  inhibition: inactive
Human alphaherpesvirus 1
  inhibition: inactive
[8]
  inhibition: inactive
Human betaherpesvirus 5 [9]
  EC50: > 4 µM

## O=C(Cn1c(=O)ccn(CCCCCOc2ccc(Br)cc2)c1=O)Nc1ccc(OCc2ccccc2)cc1
Feline coronavirus
  inhibition: inactive
[1]
  inhibition: inactive
Human alphaherpesvirus 2
  inhibition: inactive
[2]
  inhibition: inactive
[3]
  MCC at 72 h: ≥ 20 µM
Influenza A virus H3N2
  inhibition: inactive
[4]
  MCC at 72 h: ≥ 20 µM
Influenza A virus
  inhibition: inactive
Human betaherpesvirus 5 [5]
  EC50: > 20000 nM
Vaccinia virus
  inhibition: inactive
Punta Toro virus
  inhibition: inactive
[6]
  inhibition: inactive
Sindbis virus
  inhibition: inactive
[7]
  inhibition: inactive
Human respirovirus 3
  inhibition: inactive
Influenza B virus
  inhibition: inactive
Coxsackievirus B4
  inhibition: inactive
Human alphaherpesvirus 1
  inhibition: inactive
[8]
  inhibition: inactive
Human betaherpesvirus 5 [9]
  EC50: 4 µM

## O=C(Cn1c(=O)ccn(CCCCCOc2ccc(Br)cc2)c1=O)Nc1ccc(Cc2ccccc2)cc1
Feline coronavirus
  inhibition: inactive
[1]
  inhibition: inactive
Human alphaherpesvirus 2
  inhibition: inactive
[2]
  inhibition: inactive
[3]
  MCC at 72 h: ≥ 4 µM
Influenza A virus H3N2
  inhibition: inactive
[4]
  MCC at 72 h: 4 µM
Influenza A virus
  inhibition: inactive
Human betaherpesvirus 5 [5]
  EC50: 440 nM
Vaccinia virus
  inhibition: inactive
Punta Toro virus
  inhibition: inactive
[6]
  inhibition: inactive
Sindbis virus
  inhibition: inactive
[7]
  inhibition: inactive
Human respirovirus 3
  inhibition: inactive
Influenza B virus
  inhibition: inactive
Coxsackievirus B4
  inhibition: inactive
Human alphaherpesvirus 1
  inhibition: inactive
[8]
  inhibition: inactive
HEL
  CC50: 8.7 µM
Human betaherpesvirus 5 [9]
  EC50: 0.57 µM

## O=C(Cn1c(=O)ccn(CCCCCCc2ccccc2)c1=O)Nc1ccc(Oc2ccccc2)cc1
Feline coronavirus
  inhibition: inactive
[1]
  inhibition: inactive
Human alphaherpesvirus 2
  inhibition: inactive
[2]
  inhibition: inactive
[3]
  MCC at 72 h: > 100 µM
Influenza A virus H3N2
  inhibition: inactive
[4]
  MCC at 72 h: 100 µM
Influenza A virus
  inhibition: inactive
Human betaherpesvirus 5 [5]
  EC50: > 20000 nM
Vaccinia virus
  inhibition: inactive
Punta Toro virus
  inhibition: inactive
[6]
  inhibition: inactive
Sindbis virus
  inhibition: inactive
[7]
  inhibition: inactive
Human respirovirus 3
  inhibition: inactive
Influenza B virus
  inhibition: inactive
Coxsackievirus B4
  inhibition: inactive
Human alphaherpesvirus 1
  inhibition: inactive
[8]
  inhibition: inactive
Human betaherpesvirus 5 [9]
  EC50: > 20 µM

## O=C(Cn1c(=O)ccn(CCCCCOc2ccc(-c3ccccc3)cc2)c1=O)Nc1ccc(Oc2ccccc2)cc1
Feline coronavirus
  inhibition: inactive
[1]
  inhibition: inactive
Human alphaherpesvirus 2
  inhibition: inactive
[2]
  inhibition: inactive
[3]
  MCC at 72 h: 100 µM
Influenza A virus H3N2
  inhibition: inactive
[4]
  MCC at 72 h: 20 µM
Influenza A virus
  inhibition: inactive
Human betaherpesvirus 5 [5]
  EC50: 510 nM
Vaccinia virus
  inhibition: inactive
Punta Toro virus
  inhibition: inactive
[6]
  inhibition: inactive
Sindbis virus
  inhibition: inactive
[7]
  inhibition: inactive
Human respirovirus 3
  inhibition: inactive
Influenza B virus
  inhibition: inactive
Coxsackievirus B4
  inhibition: inactive
Human alphaherpesvirus 1
  inhibition: inactive
[8]
  inhibition: inactive
HEL
  CC50: 2.8 µM
Human betaherpesvirus 5 [9]
  EC50: 1.04 µM

## O=C(Cn1c(=O)c(I)cn(CCCCCOc2ccc(Br)cc2)c1=O)Nc1ccc(Oc2ccccc2)cc1
Feline coronavirus
  inhibition: inactive
[1]
  inhibition: inactive
Human alphaherpesvirus 2
  inhibition: inactive
[2]
  inhibition: inactive
[3]
  MCC at 72 h: > 100 µM
Influenza A virus H3N2
  inhibition: inactive
[4]
  MCC at 72 h: 100 µM
Influenza A virus
  inhibition: inactive
Human betaherpesvirus 5 [5]
  EC50: > 20000 nM
Vaccinia virus
  inhibition: inactive
Punta Toro virus
  inhibition: inactive
[6]
  inhibition: inactive
Sindbis virus
  inhibition: inactive
[7]
  inhibition: inactive
Human respirovirus 3
  inhibition: inactive
Influenza B virus
  inhibition: inactive
Coxsackievirus B4
  inhibition: inactive
Human alphaherpesvirus 1
  inhibition: inactive
[8]
  inhibition: inactive
Human betaherpesvirus 5 [9]
  EC50: > 20 µM

## Nc1ccn(C[C@@H](CO)OCP(=O)(O)O)c(=O)n1 [CIDOFOVIR]
[4]
  MCC at 72 h: > 300 µM
HEL
  CC50: ≥ 208 µM
Human betaherpesvirus 5 [9]
  EC50: 0.84 µM
